Test results from the RNAGym collection of RNA variant scans (doi:10.1126/science.aae0568).
This sample holds only a part of the variants without activity.

B1: tRNA (parent)
chain: GUUCCGUUGGCGUAAUGGUAACGCGUCUCCCUCCUAAGGAGAAGACUGCGGGUUCGAGUCCCGUACGGAACG

Variants of: B1
Assay: yeast fitness relative to wild type (ratio to wild type); higher = fitter; tRNA-Arg(CCU), competitive growth, 37 C, YPD
Outline: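 A pool of Saccharomyces cerevisiae strains, each with a tRNA-Arg(CCU) gene variant at the native genomic locus, was competed in YPD at 37°C for 24 hours across six parallel replicates. The variants had been chemically synthesised at a 3% per-site mutation rate over 69 sites, and gene amplicons before and after competition were read by 100-nucleotide paired-end sequencing. Darwinian fitness relative to wild type rested on changes in genotype frequencies. Genotypes required ≥ 100 starting reads, and estimates < 0.5 were set to 0.5.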

Variant | yeast fitness
GUUCCGUUGGCGUAAUGGUAACGCGUCUCCCUCCUAUGGAGAAGACUGCGGGAUCGACUCCCGUACGGAACG | ≤ 0.5
GUUCCGUUGGCGUAAUGGUAACGCGUCUCCCUCCUAUGGAGAAGACUGCGGGGUCGAGUCCCGUACGGAACG | 0.538
GUUCCGUUGGCGUAAUGGUAACGCGUCUCCCUCCUAUGGAGAAGACUGCGGGGUCGAGUCCCGUUCGGAACG | ≤ 0.5
GUUCCGUUGGCGUAAUGGUAACGCGUCUCCCUCCUAUGGAGAAGACUGCGGGUCCGAGUCCCGAACGGUACG | ≤ 0.5
GUUCCGUUGGCGUAAUGGUAACGCGUCUCCCUCCUAUGGAGAAGACUGCGGGUGCGAGUCCCGUACGGAACG | ≤ 0.5
GUUCCGUUGGCGUAAUGGUAACGCGUCUCCCUCCUAUGGAGAAGACUGCGGGUUCGAGACCCGUACGGAACG | 0.706
GUUCCGUUGGCGUAAUGGUAACGCGUCUCCCUCCUAUGGAGAAGACUGCGGGUUCGAGUCCCGCACGGAACG | 0.77
GUUCCGUUGGCGUAAUGGUAACGCGUCUCCCUCCUAAAGCGAAGACUGCGGGUUCGAGUCCCGUACGGAACG | 0.624
GUUCCGUUGGCGUAAUGGUAACGCGUCUCCCUCCUAAAGCGAAGACUGCGGGUUCAAGUUGCGUACUGAACG | ≤ 0.5
GUUCCGUUGGCGUAAUGGUAACGCGUCUCCCUCCUAAAGGGAAGACUGCGGGUUCGAGUCCCGUACGGAACG | 0.82
GUUCCGUUGGCGUAAUGGUAACGCGUCUCCCUCCUAAAGGGAAGACUGCGGGUUCGAGUCCCGUAAGGAACG | 0.597
GUUCCGUUGGCGUAAUGGUAACGCGUCUCCCUCCUAAAGUGAAGACUGCCGGUUCGAGUGCCGUACGGAACG | ≤ 0.5
GUUCCGUUGGCGUAAUGGUAACGCGUCUCCCUCCUAAAGUGAAGACUGCCGGUUCGAGUGCCGUUCGGAACG | ≤ 0.5
GUUCCGUUGGCGUAAUGGUAACGCGUCUCCCUCCUAAAGUGAAGACUGCGGGUUCGACUCCCGUACGGAACG | 0.853
GUUCCGUUGGCGUAAUGGUAACGCGUCUCCCUCCUAAAGAGCAGACUGCGGGUUCGAGUCCCGUACGGAACG | 0.734
GUUCCGUUGGCGUAAUGGUAACGCGUCUCCCUCCUAAAGAGCAGCCUGCGGGUUCGAGUCCAGUACGGAACG | ≤ 0.5
GUUCCGUUGGCGUAAUGGUAACGCGUCUCCCUCCUAAAGAGCAGUCUGCGGAUUCGAGUCCCGUACGGAACG | ≤ 0.5
GUUCCGUUGGCGUAAUGGUAACGCGUCUCCCUCCUAAAGAGUAGACUGCGGGUUCGAGUCCCGUACGGAACG | 0.661
GUUCCGUUGGCGUAAUGGUAACGCGUCUCCCUCCUAAAGAGUAGACUGCGGGUACGAGUCCCGUACGGAACG | ≤ 0.5

Variant | yeast fitness
GUUCCGUUGGCGUAAUGGUAACGCGUCUCCCUCCUAAAGAGAGGACUGCGGGUUCGCGUCCCGUACGGAACG | ≤ 0.5
GUUCCGUUGGCGUAAUGGUAACGCGUCUCCCUCCUAAAGAGAGGACUGCGGGUUCGAGUCCCGUACGGCACG | ≤ 0.5
GUUCCGUUGGCGUAAUGGUAACGCGUCUCCCUCCUAAAGAGAAGCCUGCGGGUUCGAGUCCCGUACGGUACG | 0.684
GUUCCGUUGGCGUAAUGGUAACGCGUCUCCCUCCUAAAGAGAAGGCUGCGGAUUCGAGUCGCGUACGGAACG | 0.679
GUUCCGUUGGCGUAAUGGUAACGCGUCUCCCUCCUAAAGAGAAGACUGCGGGUUCGGGUCCCGUACGGAACG | 0.854
GUUCCGUUGGCGUAAUGGUAACGCGUCUCCCUCCUAAAGAGAAGACUGCGGGUUCGAGUCCCGUUCGGAACG | 0.739
GUUCCGUUGGCGUAAUGGUAACGCGUCUCCCUCCUAAAGAGAAGACUGCGGGUUCGAGUCCCGUACGGUACG | 1.04
GUUCCGUUGGCGUAAUGGUAACGCGUCUCCCUCCUAAAGAGAAGACUGCGGGUUCGAGUCCCGUACGGACCG | 0.942
GUUCCGUUGGCGUAAUGGUAACGCGUCUCCCUCCUAAAGAGAAGACUGCGGGUUCGAGUCCCGUACGGAGCG | 0.998
GUUCCGUUGGCGUAAUGGUAACGCGUCUCCCUCCUAAAGAGAAGACUGCGGGUUCGAGUCCCGUACGGAUCG | 0.953
GUUCCGUUGGCGUAAUGGUAACGCGUCUCCCUCCUAAAGAGAAGAGUGCGGGUUCCAGUCCCGUACGGAACG | ≤ 0.5
GUUCCGUUGGCGUAAUGGUAACGCGUCUCCCUCCUAAAGAGAAGAUUGCGGGUUCGAGUCCCGUACGGUACG | 0.686
GUUCCGUUGGCGUAAUGGUAACGCGUCUCCCUCCUAAAGAGAAGACUGAGGGUUCGAGUCCCGUACGGAUCG | 0.729
GUUCCGUUGGCGUAAUGGUAACGCGUCUCCCUCCUAAAGAGAAGACUGUGGGUUCGAGUCCCGUACGGAACG | 1.03
GUUCCGUUGGCGUAAUGGUAACGCGUCUCCCUCCUAAAGAGAAGACUGUGGGUCCGAGUCCCGUACGGAACG | ≤ 0.5
GUUCCGUUGGCGUAAUGGUAACGCGUCUCCCUCCUAAAGAGAAGACUGCGGGUUAGAGUCCCGUACGGAACG | 0.71
GUUCCGUUGGCGUAAUGGUAACGCGUCUCCCUCCUAAAGAGAAGACUGCGGGUUUGGGUCCCGUACGGAACG | ≤ 0.5
GUUCCGUUGGCGUAAUGGUAACGCGUCUCCCUCCUAAAGAGAAGACUGCGGGUUCGAGUACCGUACGGAACG | 0.646
GUUCCGUUGGCGUAAUGGUAACGCGUCUCCCUCCUAAAGAGAAGACUGCGGGUUCGAGUGCCGUACGGAACG | 0.623
